Measured values as given in the EternaBench riboswitch data.

System: MS2 coat protein
Experiment: apparent Kd, MS2 coat protein; higher = weaker binding; RNA-MaP array; FMN 200 µM where present
In short: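 SNAP-549-labelled MS2 coat protein, doubled from 0.7 or 1.5 nM to 3 µM, was titrated over designs transcribed by stalled E. coli RNA polymerase on Illumina sequencing-chip clusters. Titrations were run without and then with constant ligand in 100 mM Tris-HCl pH 7.5, 80 mM KCl, 4 mM MgCl2, BSA, DTT, yeast tRNA and Tween-20. The apparent Kd is the median of filtered per-cluster fits to green signal normalised to red-channel RNA signal and control-cluster median Fmax.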

[1] = designed as: OFF switch for flavin mononucleotide, no ligand
[2] = ligand present: flavin mononucleotide, designed as: OFF switch for flavin mononucleotide
[3] = designed as: ON switch for flavin mononucleotide, no ligand
[4] = ligand present: flavin mononucleotide, designed as: ON switch for flavin mononucleotide

| Sequence | apparent Kd [1] [nM] | apparent Kd [2] [nM] | apparent Kd [3] [nM] | apparent Kd [4] [nM] |
| --- | --- | --- | --- | --- |
| CAGGUAGACUGAGGAUAUACAAGACUUAGUCUAUCUAGGUCAAAAUCCACAUGAGGAUCACCCAUGUAGAAGGCAGUCUGCCUG | 17.6 | 46.8 |  |  |
| UCGUAUAUACAAGGAUAUCAAUUAUUGCUAAAUACAACAUGAGGAUCACCCAUGUAACUAUGGAGUGAGAAGGUGUAAUGACUU |  |  | 740 | 603 |
| GUGUAGUCAGGAUAUACAUAGGAAGAGAAGAGAAGAGAAGGACAUGAGGAUCACCCAUGUAGAAGGGACAGUGU | 46.7 | 40.9 |  |  |
| UAUUUUUAUGUAAGGAUAUGGGUUUGGUUGCGGGCUUAGAAGGUACAUGAGGAUCACCCAUGUAUAAUGUGCGU | 29.6 | 30.5 |  |  |
| GUCAGCUCGUGAGGAUAUACAACACUGCUUCGGCAGUGUAUUAAGAUCACAUGAGGAUCACCCAUGUAGAAGGCACGAGCUGAC | 12.9 | 251 |  |  |
| AGCUGGUGACAGCAUCGAGCUUAACAUGAGGAUCACCCAUGUAGAAGGCUGUACGGUUACCGUACAGAGGAUAUACAUAGCUCG | 6.79 | 7.04 |  |  |
| UUCGUGCAGCUUAGCUGUACGCGUACAUGAGGAUCACCCAUGUAGGAUAUGGUAGGCAAAGCUUACUAGAAGGAUAUAGUGAUC | 129 | 144 |  |  |
| AUAUGAGCUAUGGAGGAUAUCCAUAACAAGACAUGAGGAUCACCCAUGUAAUCAAAACAAUAAUGGGAGAAGGCCAUAGCUCAAU |  |  | 67.8 | 76.5 |
| GCUAGUCAUGUCAGGAUAUGCUGUACCUUGGUACAGCAGAAGGGACAUGAGGAUCACCCAUGUGCCUAACUAGC | 39 | 416 |  |  |
| AAGAAGUCAGGAUAUCCUGCUCGUCACUUGCGUGAUGAGUAGGAGAAGGGACAUGAGGAUCACCCAUGUAAAGU | 51.1 | 56.2 |  |  |
| AUAUCCUUUUUAUACAUGAGGAUCACCCAUGUUUUUCUUACGUAGGAUAUCGUUGUUUUUUUUUACGAGAAGGACGUAGAAUGU |  |  | 23.6 | 23.9 |
| ACGUGUCGUGUAGGAUAUGACACAGGAAACUGGUCAGAAGGACAUGAGGAUCACCCAUGUAAAGUGUUUAAGGAUGACGUAUGC | 49.9 | 151 |  |  |
| UGAUAGGACAGAGGAUAUACCGAUAGGAUCUACUAUCGAACAAUUCUCACAUGAGGAUCACCCAUGUAGAAGGCUGUCCUAUCU | 15.8 | 30.2 |  |  |
| GCUGCAUGCAGAGGAUAUAUAACAUGAGGAUCACCCAUGUUAAUAAUAUGGAUAAACCAGAUAGUAUAGAAGGCUGCAUGCAGC | 19.5 | 23.8 |  |  |
| AGAAACUACGAGAAGGACAUGUGGAAAAACGCAAACAUGAGGAUCACCCAUGUAGGAUAUCGUAGUUUCAGGAUCGUGAGAUCA | 304 | 367 |  |  |
| UCUUUAUAGAUCCAUUUUAACUACAUGAGGAUCACCCAUGUGCAGGAUAUCGAUUGUUUUACUUUCGAGAAGGGCAAAUUCAGC | 57.6 | 131 |  |  |
| UUACUACAUGAGGAUCACCCAUGUCAGGAUAUUGUCUAUACUUUGGAAUAUGUGUCGAUAAGAAGGGACUGUAU | 19.9 | 26.2 |  |  |
| AGGAUGUUAGGAUAUCGGAGAUGCGGGAGGAGGUGGAGGUACGAGAAGGAACAUGAGGAUCACCCAUGUGGAAG | 20.3 | 19.9 |  |  |
| AGUCGGAGCAGAGGAUAUACAUGAGGAUCACCCAUGUAAAUGGAAGAAGACUGGAAACAGUCAAUGUAGAAGGCUGCUCCGACA | 121 | 625 |  |  |
| CACGGGUCAGGAUAUUGUUAGUUUAGUUGUUUGUAUUAGUUCGAGAAGGGACAUGAGGAUCACCCAUGUGGUCA | 285 | 269 |  |  |
| CGCAUGCGUAGAAUUAGUUGCUGACAGGAUAUGACAUGAGGAUCACCCAUGUGAUUUAAGAAGAGUCAGAAGGGUCACGAUGCG | 10.7 | 15.1 |  |  |
| AGGUGUCCUGAGAAAUUUCUCGACAUGAGGAUCACCCAUGUAGAGGAUAUCGACGCUGUGCGGUUCGAGAAGGCUACACGAAUU | 12.7 | 94.3 |  |  |
| GUGCACACUCGAGGAUAUCGGAGUUUUUUUCUUCGAGAAGGCGAUUCGUGCCGUGUUAUUUUGGACAUGAGGAUCACCCAUGUG |  |  | 79.9 | 34.4 |
